Calls of active or inactive are those of the source. The rule behind the calls is not given here. Where a SMILES comes first, the peptide text is derived from it. [ ]: non-standard residue; d: D form. The star is where a group is joined. d(aIle) = CC[C@H](C)[C@@H](N)C(=O)O; NMeF = CN[C@@H](Cc1ccccc1)C(=O)O; dDab = NCC[C@@H](N)C(=O)O; Octanoyl = CCCCCCCC(=O)*; Dab = NCC[C@H](N)C(=O)O; Aib = CC(C)(N)C(=O)O; Sar = CNCC(=O)O
Key:
D-peptidase BogQ = assay: Substrate activity at bacterial D-peptidase BogQ expressed in Escherichia coli BL21 assessed as enzyme-mediated compound hydrolysis at 50 uM incubated for 1 hr by UPLC-MS analysis; type: ADME; conditions: bacteria; read-out: Activity
Outline: (§1)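 His-purified (Ni-NTA) enzyme from IPTG-induced E. coli BL21 (200 μM IPTG after 15 °C hold). Substrate 50 μM with BogQ 20 nM for 1 h or TriFpep 200 nM for 24 h, 37 °C, in 25% PBS pH 7.4. Quenched with cold methanol, cleavage ratio by UPLC–MS at end point; two independent experiments.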

D-peptidase TriF = assay: Substrate activity at Paenibacillus polymyxa CICC10580 D-peptidase TriF expressed in Escherichia coli BL21 assessed as enzyme-mediated compound hydrolysis at 50 uM incubated for 24 hrs by UPLC-MS analysis; type: ADME; conditions: read-out: Activity; outline: as §1
Staphylococcus aureus = assay: Antibacterial activity against Staphylococcus aureus NCTC 10788 assessed as bacterial growth inhibition by microbroth dilution method; type: functional
Escherichia coli [1] = assay: Antibacterial activity against Escherichia coli NCTC 12241 assessed as bacterial growth inhibition by microbroth dilution method; type: functional
[2] = Hemolytic activity in sheep erythrocytes assessed as hemolysis at 200 ug/ml incubated for 30 by spectrophotometry relative to control; type: ADME, cell-based, Ovis aries, Erythrocyte; conditions: read-out: Activity
Outline: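 Defibrinated sheep blood washed four times in PBS, resuspended, mixed 1:1 with peptide in PBS (200 μg/mL in well before mixing); 30 min, 37 °C. Diluted, centrifuged, supernatant absorbance at 415 nm. Percent hemolysis relative to 0.1% Triton X-100, PBS blank; triplicate, two independent experiments averaged.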

Escherichia coli [3] = assay: Binding affinity to Escherichia coli NCTC 12241 lipid 2 assessed as formation of zone of inhibition at 60 uM incubated for 16 hrs by spot-on-lawn assay
Outline: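 E. coli NCTC 12241 suspended to OD600 ~1.0 in MHB, mixed into molten 0.75% MH soft agar and poured over 1.5% MHA. Peptide (final 60 μM) preincubated at 37 °C with 7 equiv chemically synthesized Gram-positive lipid II, 10 μL spotted alongside peptide alone; 16 h, 37 °C. Loss of inhibition zone indicates lipid II sequestration.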

## CCCCCCCC(=O)N[C@@H](C(=O)N[C@H](CCN)C(=O)NCC(=O)N[C@H](CO)C(=O)N[C@H](Cc1c[nH]c2ccccc12)C(=O)N(C)CC(=O)N[C@@H](CCN)C(=O)N[C@H](CCN)C(=O)N[C@@](C)(Cc1ccccc1)C(=O)N[C@@H](CCC(=O)O)C(=O)N[C@H](C(=O)N[C@@H](C(=O)N[C@@H](C)C(=O)O)C(C)C)C(C)C)C(C)C
D-peptidase BogQ
  metabolised at 1 h, 50 µM: 39%
D-peptidase TriF
  metabolised at 24 h, 50 µM: 0%
Staphylococcus aureus
  MIC: > 50 µg/mL
Escherichia coli [1]
  MIC: > 50 µg/mL

## CCCCCCCC(=O)N[C@@H](C(=O)N[C@H](CCN)C(=O)NCC(=O)N[C@H](CO)C(=O)N[C@H](Cc1c[nH]c2ccccc12)C(=O)N[C@@H](CO)C(=O)N[C@@H](CCN)C(=O)N[C@H](CCN)C(=O)N[C@@](C)(Cc1ccccc1)C(=O)N[C@@H](CCC(=O)O)C(=O)N[C@H](C(=O)N[C@@H](C(=O)N[C@@H](C)C(=O)O)C(C)C)C(C)C)C(C)C
D-peptidase BogQ
  metabolised at 1 h, 50 µM: 39%
Staphylococcus aureus
  MIC: > 50 µg/mL
Escherichia coli [1]
  MIC: > 50 µg/mL

## CCCCCCCC(=O)N[C@@H](C(=O)N[C@H](CCN)C(=O)NCC(=O)N[C@H](CO)C(=O)N[C@H](Cc1c[nH]c2ccccc12)C(=O)N(C)CC(=O)N[C@@H](CCN)C(=O)N[C@H](CCN)C(=O)N[C@@](C)(Cc1ccccc1)C(=O)N[C@@H](CCC(=O)O)C(=O)N[C@H](C(=O)N[C@@H](C(=O)N[C@@H](C)C(=O)O)[C@@H](C)CC)C(C)C)C(C)C
D-peptidase BogQ
  metabolised at 1 h, 50 µM: 40%
D-peptidase TriF
  metabolised at 24 h, 50 µM: 0%
Staphylococcus aureus
  MIC: > 50 µg/mL
Escherichia coli [1]
  MIC: > 50 µg/mL

## CCCCCCCC(=O)N[C@@H](C(=O)N[C@@H](CCN)C(=O)NCC(=O)N[C@H](CO)C(=O)N[C@H](Cc1c[nH]c2ccccc12)C(=O)N[C@@H](CO)C(=O)N[C@@H](CCN)C(=O)N[C@H](CCN)C(=O)N[C@@H](Cc1ccccc1)C(=O)N[C@@H](CCC(=O)O)C(=O)N[C@H](C(=O)N[C@@H](C(=O)N[C@@H](C)C(=O)O)C(C)C)C(C)C)C(C)C (Octanoyl-[dV][Dab]G[dS][dW]S[Dab][dDab]FEV[dV]A-OH)
D-peptidase BogQ
  metabolised at 1 h, 50 µM: 60%
Staphylococcus aureus
  MIC: > 50 µg/mL
Escherichia coli [1]
  MIC: > 50 µg/mL

## CCCCCCCC(=O)N[C@@H](C(=O)N[C@H](C)C(=O)NCC(=O)N[C@H](CO)C(=O)N[C@H](Cc1c[nH]c2ccccc12)C(=O)N(C)CC(=O)N[C@@H](CCN)C(=O)N[C@H](CCN)C(=O)N(C)[C@@H](Cc1ccccc1)C(=O)N[C@@H](CCC(=O)O)C(=O)N[C@H](C(=O)N[C@@H](C(=O)N[C@@H](C)C(=O)O)C(C)C)C(C)C)C(C)C (Octanoyl-[dV][dA]G[dS][dW][Sar][Dab][dDab][NMeF]EV[dV]A-OH)
D-peptidase BogQ
  metabolised at 1 h, 50 µM: 11%
D-peptidase TriF
  metabolised at 24 h, 50 µM: 0%
Staphylococcus aureus
  MIC: > 50 µg/mL
Escherichia coli [1]
  MIC: > 50 µg/mL

## CCCCCCCC(=O)N[C@@H](C(=O)N[C@H](CCN)C(=O)NCC(=O)N[C@H](CO)C(=O)N[C@H](Cc1c[nH]c2ccccc12)C(=O)N[C@@H](CO)C(=O)N[C@@H](CCN)C(=O)N[C@H](CCN)C(=O)N[C@@H](Cc1ccccc1)C(=O)N[C@@H](CCC(=O)O)C(=O)N[C@H](C(=O)N[C@@H](C(=O)N[C@@H](C)C(=O)O)C(C)C)C(C)C)C(C)C (Octanoyl-[dV][dDab]G[dS][dW]S[Dab][dDab]FEV[dV]A-OH)
D-peptidase BogQ
  metabolised at 1 h, 50 µM: > 90%
D-peptidase TriF
  metabolised at 24 h, 50 µM: 100%
[2]
  hemolysis at 0.5 h, 200 ug/ml: 53%
Staphylococcus aureus
  MIC: 50 µg/mL
Escherichia coli [1]
  MIC: 1.56 µg/mL

## CCCCCCCC(=O)N[C@@H](C(=O)N[C@H](CCN)C(=O)NCC(=O)N[C@H](CO)C(=O)N[C@H](Cc1c[nH]c2ccccc12)C(=O)N[C@@H](CO)C(=O)N[C@@H](CCN)C(=O)N[C@H](CCN)C(=O)N(C)[C@@H](Cc1ccccc1)C(=O)N[C@@H](CCC(=O)O)C(=O)N[C@H](C(=O)N[C@@H](C(=O)N[C@@H](C)C(=O)O)C(C)C)C(C)C)C(C)C (Octanoyl-[dV][dDab]G[dS][dW]S[Dab][dDab][NMeF]EV[dV]A-OH)
D-peptidase BogQ
  metabolised at 1 h, 50 µM: 15%
[2]
  hemolysis at 0.5 h, 200 ug/ml: 30%
Escherichia coli [3]
  Activity: Active
Staphylococcus aureus
  MIC: > 50 µg/mL
Escherichia coli [1]
  MIC: 6.25 µg/mL

## CCCCCCCC(=O)N[C@@H](C(=O)N[C@H](CCN)C(=O)NCC(=O)N[C@H](CO)C(=O)N[C@H](Cc1c[nH]c2ccccc12)C(=O)NC(C)(C)C(=O)N[C@@H](CCN)C(=O)N[C@H](CCN)C(=O)N[C@@H](Cc1ccccc1)C(=O)N[C@@H](CCC(=O)O)C(=O)N[C@H](C(=O)N[C@@H](C(=O)N[C@@H](C)C(=O)O)C(C)C)C(C)C)C(C)C (Octanoyl-[dV][dDab]G[dS][dW][Aib][Dab][dDab]FEV[dV]A-OH)
D-peptidase TriF
  metabolised at 24 h, 50 µM: 0%
Staphylococcus aureus
  MIC: > 50 µg/mL
Escherichia coli [1]
  MIC: 3.13 µg/mL

## CCCCCCCC(=O)N[C@@H](C(=O)N[C@H](CCN)C(=O)NCC(=O)N[C@H](CO)C(=O)N[C@H](Cc1c[nH]c2ccccc12)C(=O)N(C)CC(=O)N[C@@H](CCN)C(=O)N[C@H](CCN)C(=O)N[C@@H](Cc1ccccc1)C(=O)N[C@@H](CCC(=O)O)C(=O)N[C@H](C(=O)N[C@@H](C(=O)N[C@@H](C)C(=O)O)C(C)C)C(C)C)C(C)C (Octanoyl-[dV][dDab]G[dS][dW][Sar][Dab][dDab]FEV[dV]A-OH)
D-peptidase TriF
  metabolised at 24 h, 50 µM: 0%
[2]
  hemolysis at 0.5 h, 200 ug/ml: 38%
Escherichia coli [3]
  Activity: Active
Staphylococcus aureus
  MIC: > 50 µg/mL
Escherichia coli [1]
  MIC: 3.13 µg/mL

## CCCCCCCC(=O)N[C@@H](C(=O)N[C@H](CCN)C(=O)NCC(=O)N[C@H](CO)C(=O)N[C@H](Cc1c[nH]c2ccccc12)C(=O)N(C)CC(=O)N[C@@H](CCN)C(=O)N[C@H](CCN)C(=O)N(C)[C@@H](Cc1ccccc1)C(=O)N[C@@H](CCC(=O)O)C(=O)N[C@H](C(=O)N[C@@H](C(=O)N[C@@H](C)C(=O)O)[C@@H](C)CC)C(C)C)C(C)C (Octanoyl-[dV][dDab]G[dS][dW][Sar][Dab][dDab][NMeF]EV[d(aIle)]A-OH)
D-peptidase BogQ
  metabolised at 1 h, 50 µM: 46%
D-peptidase TriF
  metabolised at 24 h, 50 µM: 0%
Staphylococcus aureus
  MIC: > 50 µg/mL
Escherichia coli [1]
  MIC: 3.13 µg/mL

## CCCCCCCC(=O)N[C@@H](C(=O)N[C@H](CCN)C(=O)NC(C)(C)C(=O)N[C@H](CO)C(=O)N[C@H](Cc1c[nH]c2ccccc12)C(=O)N[C@@H](CO)C(=O)N[C@@H](CCN)C(=O)N[C@H](CCN)C(=O)N[C@@H](Cc1ccccc1)C(=O)N[C@@H](CCC(=O)O)C(=O)N[C@H](C(=O)N[C@@H](C(=O)N[C@@H](C)C(=O)O)C(C)C)C(C)C)C(C)C (Octanoyl-[dV][dDab][Aib][dS][dW]S[Dab][dDab]FEV[dV]A-OH)
D-peptidase BogQ
  metabolised at 1 h, 50 µM: > 90%
Staphylococcus aureus
  MIC: > 50 µg/mL
Escherichia coli [1]
  MIC: > 50 µg/mL

## CCCCCCCC(=O)N[C@@H](C(=O)N[C@H](CCN)C(=O)NC(C)(C)C(=O)N[C@H](CO)C(=O)N[C@H](Cc1c[nH]c2ccccc12)C(=O)N[C@@H](CO)C(=O)N[C@@H](CCN)C(=O)N[C@H](CCN)C(=O)N(C)[C@@H](Cc1ccccc1)C(=O)N[C@@H](CCC(=O)O)C(=O)N[C@H](C(=O)N[C@@H](C(=O)N[C@@H](C)C(=O)O)C(C)C)C(C)C)C(C)C (Octanoyl-[dV][dDab][Aib][dS][dW]S[Dab][dDab][NMeF]EV[dV]A-OH)
D-peptidase BogQ
  metabolised at 1 h, 50 µM: < 5%
Staphylococcus aureus
  MIC: > 50 µg/mL
Escherichia coli [1]
  MIC: > 50 µg/mL

## CCCCCCCC(=O)N[C@@H](C(=O)N[C@H](CCN)C(=O)N(C)CC(=O)N[C@H](CO)C(=O)N[C@H](Cc1c[nH]c2ccccc12)C(=O)N[C@@H](CO)C(=O)N[C@@H](CCN)C(=O)N[C@H](CCN)C(=O)N[C@@H](Cc1ccccc1)C(=O)N[C@@H](CCC(=O)O)C(=O)N[C@H](C(=O)N[C@@H](C(=O)N[C@@H](C)C(=O)O)C(C)C)C(C)C)C(C)C (Octanoyl-[dV][dDab][Sar][dS][dW]S[Dab][dDab]FEV[dV]A-OH)
D-peptidase BogQ
  metabolised at 1 h, 50 µM: > 90%
Staphylococcus aureus
  MIC: > 50 µg/mL
Escherichia coli [1]
  MIC: > 50 µg/mL

## CCCCCCCC(=O)N[C@@H](C(=O)N[C@H](CCN)C(=O)N(C)CC(=O)N[C@H](CO)C(=O)N[C@H](Cc1c[nH]c2ccccc12)C(=O)N[C@@H](CO)C(=O)N[C@@H](CCN)C(=O)N[C@H](CCN)C(=O)N(C)[C@@H](Cc1ccccc1)C(=O)N[C@@H](CCC(=O)O)C(=O)N[C@H](C(=O)N[C@@H](C(=O)N[C@@H](C)C(=O)O)C(C)C)C(C)C)C(C)C (Octanoyl-[dV][dDab][Sar][dS][dW]S[Dab][dDab][NMeF]EV[dV]A-OH)
D-peptidase BogQ
  metabolised at 1 h, 50 µM: < 5%
Staphylococcus aureus
  MIC: > 50 µg/mL
Escherichia coli [1]
  MIC: > 50 µg/mL

## CCCCCCCC(=O)N[C@@H](C(=O)N[C@@H](C(=O)NCC(=O)N[C@H](CO)C(=O)N[C@H](Cc1c[nH]c2ccccc12)C(=O)N(C)CC(=O)N[C@@H](CCN)C(=O)N[C@H](CCN)C(=O)N(C)[C@@H](Cc1ccccc1)C(=O)N[C@@H](CCC(=O)O)C(=O)N[C@H](C(=O)N[C@@H](C(=O)N[C@@H](C)C(=O)O)C(C)C)C(C)C)C(C)C)C(C)C (Octanoyl-[dV][dV]G[dS][dW][Sar][Dab][dDab][NMeF]EV[dV]A-OH)
D-peptidase BogQ
  metabolised at 1 h, 50 µM: 12%
D-peptidase TriF
  metabolised at 24 h, 50 µM: 0%
Staphylococcus aureus
  MIC: > 50 µg/mL
Escherichia coli [1]
  MIC: > 50 µg/mL
